Results taken from ChEMBL document CHEMBL2203193, “Synthesis of novel mono and bis-indole conduritol derivatives and their α/β-glycosidase inhibitory effects” (Bioorg Med Chem Lett, 2012).

Experiments:
[1] = Inhibition of almond beta-glucosidase using 4-nitrophenyl beta-D-glucopyranoside as substrate after 30 mins by spectrophotometric analysis; parameters: species or system Prunus dulcis
How it was run: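 Reaction held 1 mM 4-nitrophenyl β-D-glucopyranoside in phosphate buffer pH 6.8 with inhibitor, preincubated at 37 °C for 5 min. Enzyme (EC 3.2.1.21, 0.075 unit) was then added, followed by 30 min at 37 °C. Na₂CO₃ (100 mM) stop, then absorbance at 400 nm. Inhibitor at 10, 20, 30, 50, 70, 80, 90 and 100, triplicates. Control without inhibitor set to 100%; IC50 from activity% vs log[inhibitor].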

[2] = Inhibition of Bacillus stearothermophilus alpha-glucosidase using 4-nitrophenyl alpha-D-glucopyranoside as substrate after 30 mins by spectrophotometric analysis; parameters: species or system Geobacillus stearothermophilus
How it was run: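 Inhibitor in phosphate buffer pH 6.8 with 1 mM 4-nitrophenyl α-D-glucopyranoside was preincubated 5 min at 37 °C. Then 0.075 unit enzyme was added and the mix held 30 min at 37 °C. Stopped with 100 mM Na₂CO₃; liberated p-nitrophenol read at 400 nm. Inhibitor levels were 1, 3, 10, 15 and 25, each in triplicate. IC50 came from an activity% vs log[inhibitor] plot, with no-inhibitor control taken as 100%.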

Compound	IC50 [1] [µM]	IC50 [2] [µM]
O[C@H]1[C@H](O)[C@@H](N2CCc3ccccc32)C=C[C@@H]1N1CCc2ccccc21	67.7	18.1
CC(=O)O[C@H]1[C@H](OC(C)=O)[C@@H](n2ccc3ccccc32)C=C[C@@H]1n1ccc2ccccc21	52.8	19.3
CC(=O)O[C@@H]1[C@@H](O)[C@H](OC(C)=O)C=C[C@H]1n1ccc2ccccc21	23.1	11.6

The remaining lines, values ahead:

IC50 [1] [µM]	IC50 [2] [µM]	Compound
24.3	12.4	CC(=O)O[C@@H]1[C@@H](O)[C@H](OC(C)=O)C=C[C@H]1N1CCc2ccccc21
103	9.24	C[C@H]1O[C@H](O[C@H]2[C@H](O)[C@@H](O)[C@@H](O[C@H]3[C@H](O)[C@@H](O)C(O)O[C@@H]3CO)O[C@@H]2CO)[C@H](O)[C@@H](O)[C@@H]1N[C@H]1C=C(CO)[C@@H](O)[C@H](O)[C@H]1O (stereo not given in full) [ACARBOSE]
